Several values for one entry are separate records, joined by “and”; a condition that tells them apart may be missing. Identical values can stand only once.
Tested on: HEK-293T
Experiment: Multiplex assay against HEK293T
Format: toxicity, cell-based
Settings: human
Summary of the method: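 Live cells were stained at seeding with Hoechst33342, BioTracker Green Microtubule Cytoskeleton Dye, MitoTracker Red and Annexin V Alexa Fluor 680, then imaged on a CQ1 microscope at 37°C and 5% CO2 after compound addition. CellPathfinder machine-learning gating split cells into Hoechst high-intensity objects or normal cells. Normal cells were split into healthy, pyknosed or fragmented nuclei, and pyknosed cells into mitotic or apoptotic. Tubulin, mitochondrial-mass and membrane-permeability phenotypes are per cents of healthy-nucleus cells.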

[1] = 12 h, 1 µM, compound concentration 1 uM
[2] = 12 h, 10 µM, compound concentration 10 uM
[3] = 24 h, 1 µM, compound concentration 1 uM
[4] = 24 h, 10 µM, compound concentration 10 uM
[5] = 48 h, 1 µM, compound concentration 1 uM
[6] = 48 h, 10 µM, compound concentration 10 uM

O=C(NCCNCC(O)COc1ccc(O)cc1)N1CCOCC1.O=C(NCCNCC(O)COc1ccc(O)cc1)N1CCOCC1.O=C(O)/C=C/C(=O)O (stereo unspecified) [XAMOTEROL FUMARATE]
Population Apoptotic (%) [1]: 39% and 60% | Population Fragmented Nuclei (%) [1]: 5% | Population Healthy Nuclei (%) [1]: 79% and 76% | Population Hoechst High Intensity Objects (%) [1]: 4% and 14% | Population Membrane Permeable-Phenotype (%) [1]: 0% | Population Mitochondria Different-Phenotype (%) [1]: 39% and 57% | Population Mitotic Cells (%) [1]: 60% and 39% | Population Normal (%) [1]: 95% and 85% | Population Pyknosed Nuclei (%) [1]: 14% and 17% | Population Tubulin-Different-Phenotype (%) [1]: 26% and 21% | Total Cell Count [1]: 339 and 271 | Population Apoptotic (%) [2]: 35% and 29% | Population Fragmented Nuclei (%) [2]: 7% and 4% | Population Healthy Nuclei (%) [2]: 83% and 86% | Population Hoechst High Intensity Objects (%) [2]: 6% and 5% | Population Membrane Permeable-Phenotype (%) [2]: 0% | Population Mitochondria Different-Phenotype (%) [2]: 39% and 62% | Population Mitotic Cells (%) [2]: 65% and 70% | Population Normal (%) [2]: 93% and 94% | Population Pyknosed Nuclei (%) [2]: 8% and 9% | Population Tubulin-Different-Phenotype (%) [2]: 19% and 23% | Total Cell Count [2]: 499 and 406 | Population Apoptotic (%) [3]: 26% and 45% | Population Fragmented Nuclei (%) [3]: 8% and 9% | Population Healthy Nuclei (%) [3]: 78% and 80% | Population Hoechst High Intensity Objects (%) [3]: 6% and 13% | Population Membrane Permeable-Phenotype (%) [3]: 0% | Population Mitochondria Different-Phenotype (%) [3]: 18% and 38% | Population Mitotic Cells (%) [3]: 73% and 54% | Population Normal (%) [3]: 93% and 86% | Population Pyknosed Nuclei (%) [3]: 12% and 10% | Population Tubulin-Different-Phenotype (%) [3]: 17% and 15% | Total Cell Count [3]: 475 and 366 | Population Apoptotic (%) [4]: 21% and 33% | Population Fragmented Nuclei (%) [4]: 9% and 7% | Population Healthy Nuclei (%) [4]: 79% and 85% | Population Hoechst High Intensity Objects (%) [4]: 5% and 4% | Population Membrane Permeable-Phenotype (%) [4]: 0% | Population Mitochondria Different-Phenotype (%) [4]: 25% and 42% | Population Mitotic Cells (%) [4]: 78% and 66% | Population Normal (%) [4]: 94% and 95% | Population Pyknosed Nuclei (%) [4]: 11% and 7% | Population Tubulin-Different-Phenotype (%) [4]: 12% and 17% | Total Cell Count [4]: 632 and 542 | Population Apoptotic (%) [5]: 21% and 41% | Population Fragmented Nuclei (%) [5]: 14% and 11% | Population Healthy Nuclei (%) [5]: 77% and 81% | Population Hoechst High Intensity Objects (%) [5]: 2% and 4% | Population Membrane Permeable-Phenotype (%) [5]: 2% and 0% | Population Mitochondria Different-Phenotype (%) [5]: 11% and 18% | Population Mitotic Cells (%) [5]: 78% and 58% | Population Normal (%) [5]: 97% and 95% | Population Pyknosed Nuclei (%) [5]: 7% and 6% | Population Tubulin-Different-Phenotype (%) [5]: 9% and 10% | Total Cell Count [5]: 918 and 526 | Population Apoptotic (%) [6]: 17% and 25% | Population Fragmented Nuclei (%) [6]: 15% and 16% | Population Healthy Nuclei (%) [6]: 79% and 77% | Population Hoechst High Intensity Objects (%) [6]: 0% and 2% | Population Membrane Permeable-Phenotype (%) [6]: 1% and 0% | Population Mitochondria Different-Phenotype (%) [6]: 13% and 16% | Population Mitotic Cells (%) [6]: 82% and 74% | Population Normal (%) [6]: 99% and 97% | Population Pyknosed Nuclei (%) [6]: 5% | Population Tubulin-Different-Phenotype (%) [6]: 6% and 10% | Total Cell Count [6]: 1116 and 827
